Test results published in PubChem BioAssay.
Unmarked numbers belong to inactive results. Inconclusive results are not listed. Activity calls are given as the source filed them.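 Rule for the calls, unless noted: active = cell viability at or below a set limit in both duplicate runs, the limit being the all-compound median minus 4 SD (cut at about 23% in these data, passing the limit was not always enough); inconclusive = no clear call, values can overlap the other calls; inactive = the rest.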

How the values were obtained:
[1] = S. cerevisiae growth inhibition in permissive medium (OD615), pilot counter-assay for S. cerevisiae lifespan shortening project, permissive growth control (AID 705;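 active = growth inhibition above 25% in both replicates, a cutoff set 3 SD above the mean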); settings: OD615, 24 h, at 10 µM, hits give high values
Outline: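 Material: engineered DeaD yeast; Compound: one dose 10 µM, DMSO 0.25% final; Detection: absorbance (optical density) at 615 nm; Buffer or medium: permissive raffinose/galactose medium; Timing: 24 h exposure, 30 °C.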

[2] = S. cerevisiae growth inhibition in restrictive medium, OD615, pilot screen, restrictive growth control, yeast lifespan reduction project (AID 706;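 active = growth inhibition above a set limit, 3 SD over mean compound inhibition, in both replicates, cut at about 43% in these data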;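 note: modified DeaD lifespan yeast strain shifted to restrictive glucose medium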); settings: OD615, 48 h, at 10 µM, hits give high values
Outline: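 Buffer or medium: restrictive glucose medium (CSMM-D); test system: modified S. cerevisiae; doses: single dose of 10 µM compound final, 0.25% DMSO; schedule: 48 h compound exposure at 30 °C; detection: absorbance (optical density) measured at 615 nm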

[3] = doxorubicin toxicity protection in MRP-1 cells – H69AR cells, CellTiter-Glo, duplicate, MRP-1 activator project, pilot screen (AID 807;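 active = viability increase at or above a cutoff of the median across tested compounds plus 3 SD, cut at about 8.5% in these data, passing the limit was not always enough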;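 note: compound pretreatment 18-22 h then 72 h combined with doxorubicin; 0% = doxorubicin alone and 100% = vehicle without doxorubicin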); settings: H69AR viability with doxorubicin, CellTiter-Glo luminescence; at 10 µM; hits give high values
[4] = viability of HCT116 without oncogenic beta-catenin – human colon tumor cells, pilot screen (AID 823); settings: HCT116 beta-catenin knockout viability, CellTiter-Glo, 60 h; at 10 µM; hits give low values;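 note: 0% = wells killed by 20 µM Hyamine and 100% = untreated DMSO cell wells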
[5] = viability of PTEN-null HCT116 cells – cell-based, HCT116 clonal line, CellTiter-Glo, pilot screen (AID 824;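 active = viability at or below 27.92% in each of two runs, the all-compound median minus 4 SD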;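 note: 0% = 20 µM Hyamine control and 100% = vehicle cell control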); settings: HCT116 PTEN-deleted viability, 60 h, at 10 µM, hits give low values
[6] = RAM signaling pathway blockade in yeast – S. cerevisiae, Pdr1DBD-CYC8 efflux-inhibited sensitized strain, primary screen (AID 1298;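 active = RAM network inhibition above 8.4% in each of two replicates, 3 SD over the compound average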;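 note: 0% = DMSO untreated cells without growth and 100% = 10 µM 1-NA-PP1 full growth; higher means more yeast growth rescued from 5-FOA killing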); settings: S. cerevisiae cbk1-as DSE1-URA3 strain, 5-FOA growth OD615, 2 d; at 50 µM; hits give high values
[7] = RAM pathway blockade in budding yeast – dse1pr::URA3 reporter, 5-FOA selection, pilot screen (AID 869;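 active = inhibition over a set limit, the all-compound mean plus 3 SD, in both replicate runs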;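 note: 0% = DMSO wells with no growth and 100% = 10 µM 1-NA-PP1 with full growth; RAM network block rescues cells from 5-FOA so hits raise OD615 growth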); settings: S. cerevisiae dse1pr::URA3 5-FOA growth, OD615, 2 d; at 10 µM; hits give high values; strain carries analog-sensitive mutant Cbk1 kinase

Row | Structure (SMILES) | growth inhibition [1] [%] | growth inhibition [2] [%] | viability increase [3] [%] | viability [4] | viability [5] | RAM network inhibition [6] [%] | inhibition [7] [%]
1 | CCOC(=O)c1c(NC(=O)c2ccc(Br)o2)sc(C)c1CC | 1.51 | -8.3 | -0.6 | 73.8% | 70.3% | 9.97 | –
2 | COC(=O)c1ccc(OCC(O)CN2CCC(C)CC2)cc1 (stereo unspecified) | -2.79 | -3.85 | -2.26 | 92.3% | 94.1% | 4.68 | 0.835
3 | CCN1CCN(CC(O)COc2ccc(C(C)=O)cc2)CC1 (stereo unspecified) | -5.8 | -1.04 | 0.34 | 98.8% | 100% | 0.31 | 0.405
4 | Cc1nnc(NC(=O)CSc2nnc(Cc3cccn3C)n2-c2cccc(C)c2C)s1 | 6.78 | 31 | -0.56 | 100% | 87.2% | -0.2 | –
5 | CCC(C(=O)N1CCN(c2cccc(Cl)c2)CC1)c1ccccc1 (stereo unspecified) | 1.93 | -5.71 | -4.98 | 57.7% | 63% | 8.74 | –
6 | COc1ccc(CCc2nc(-c3ccc(-n4cccc4)cc3)no2)cc1 | -20.1 | -25.5 | 1.78 | 93.9% | 91.6% | 6.54 | –
7 | COc1ccc(S(=O)(=O)N2CCN(Cc3c[nH]c4ccccc34)CC2)cc1 | -13.2 | -14.2 | -4.53 | 80.7% | 89.6% | 4.82 | 2.11
8 | COCCNC(=O)c1cc(-c2ccccc2OC)on1 | 5.14 | 11.4 | -5.78 | 62.3% | 55.5% | 2.09 | -0.05
9 | CCOCCn1c(SCC(=O)OCc2ccccc2)nc2c1c(=O)[nH]c(=O)n2C | -13.7 | -14.2 | -0.57 | 104% | 101% | 3.42 | 0.495
10 | CCc1ccc(-n2c(O)cnc2Nc2nc(C)cc(C)n2)cc1 | -7.38 | -12.2 | 1.61 | 103% | 103% | 3.23 | 0.325
11 | Cn1cccc1Cc1nnc(SCC(=O)N2CCCCCC2)n1-c1ccc(F)cc1 | 0.935 | 18 | -1.67 | 84% | 88.5% | 4.48 | 1.27
12 | Cc1cc(C)cc(OCCCCCNCCO)c1 | -8.19 | -14.7 | -3.03 | 87.6% | 86.5% | 2.47 | 2.79
13 | Cc1cccc(N2CCN(c3nc4ccc(Cl)cc4n4cnnc34)CC2)c1C | -17.7 | -14.7 | -8.78 | 2.03% (active) | 1.75% (active) | -0.95 | -0.44
14 | CCOC(=O)c1c(C)c(C(=O)O)n(C)c1C | -12.4 | -19.7 | 0.64 | 99.5% | 94.6% | 2.91 | 2.54
15 | Cc1ccc(S(=O)(=O)NCc2nc3ccccc3[nH]2)cc1 | -4.75 | 4.05 | 1.61 | 98.7% | 97.8% | 1.58 | 2.42
16 | COc1cc2c(cc1OC)CN(Cc1cccs1)CC2 | -20.3 | -28.9 | -1.14 | 86.4% | 90% | 2.76 | 2.71
17 | Cc1cc(C)nc(SCc2ccccc2C#N)n1 | -9.81 | -6.26 | -0.49 | 98.8% | 98% | 9.71 | 0.705
18 | CCOC(=O)CC1C(=O)NCCN1C(=O)c1cc2c(=O)n3cccc(C)c3nc2s1 (stereo unspecified) | -11 | -11.3 | -3.53 | 98% | 98.8% | -1.37 | -0.035
19 | COc1ccc(N(C)C(=O)c2ccc3snnc3c2)cc1 | 4.09 | -8.11 | -1.56 | 105% | 94.3% | 0.05 | 2.6
20 | Cc1ccc2oc(=O)n(CC(=O)O)c2c1 | -6.32 | 5.35 | -0.21 | 98.6% | 93.7% | -1.2 | 1.27
